Values after ≈ are worked out from the molar mass of the structure shown.
Assays:
Acinetobacter baumannii [1] = assay: Antibacterial activity against imipenem-susceptible Acinetobacter baumannii ab3 by broth dilution method; assay type: functional
In short: (§1)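 Clinical isolates were collected at three Taiwan hospitals (1993–2003) and grown in tryptic soy broth at 37°C for 18 h. MIC by broth dilution following CLSI recommendations.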

Acinetobacter baumannii [2] = assay: Antibacterial activity against imipenem-resistant Acinetobacter baumannii abh29 by broth dilution method; assay type: functional; in short: as §1
Acinetobacter baumannii [3] = assay: Antibacterial activity against imipenem-resistant Acinetobacter baumannii abh37 by broth dilution method; assay type: functional; in short: as §1
Acinetobacter baumannii [4] = assay: Antibacterial activity against imipenem-resistant Acinetobacter baumannii ab1265 by broth dilution method; assay type: functional; in short: as §1
Acinetobacter baumannii [5] = assay: Antibacterial activity against imipenem-susceptible Acinetobacter baumannii ATCC 19606 by broth dilution method; assay type: functional; settings: ATCC 19606 = CIP 70.34 = JCM 6841
Acinetobacter baumannii [6] = assay: Antibacterial activity against imipenem-resistant Acinetobacter baumannii abh36 by broth dilution method; assay type: functional; in short: as §1
Acinetobacter baumannii [7] = assay: Antibacterial activity against imipenem-resistant Acinetobacter baumannii abh20 by broth dilution method; assay type: functional; in short: as §1
Acinetobacter baumannii [8] = assay: Antibacterial activity against imipenem-resistant Acinetobacter baumannii abh9 by broth dilution method; assay type: functional; in short: as §1
Acinetobacter baumannii [9] = assay: Antibacterial activity against imipenem-resistant Acinetobacter baumannii abh14 by broth dilution method; assay type: functional; in short: as §1
Acinetobacter baumannii [10] = assay: Antibacterial activity against imipenem-susceptible Acinetobacter baumannii ab4 by broth dilution method; assay type: functional; in short: as §1
Acinetobacter baumannii [11] = assay: Antibacterial activity against imipenem-susceptible Acinetobacter baumannii ab1254 by broth dilution method; assay type: functional; in short: as §1
Acinetobacter baumannii [12] = assay: Antibacterial activity against imipenem-resistant Acinetobacter baumannii ab1266 by broth dilution method; assay type: functional; in short: as §1
Acinetobacter baumannii [13] = assay: Antibacterial activity against imipenem-susceptible Acinetobacter baumannii ab20 by broth dilution method; assay type: functional; in short: as §1
Acinetobacter baumannii [14] = assay: Antibacterial activity against imipenem-resistant Acinetobacter baumannii abh26 by broth dilution method; assay type: functional; in short: as §1
Acinetobacter baumannii [15] = assay: Antibacterial activity against imipenem-resistant Acinetobacter baumannii abh13 by broth dilution method; assay type: functional; in short: as §1
Acinetobacter baumannii [16] = assay: Antibacterial activity against imipenem-intermediate Acinetobacter baumannii ab1297 by broth dilution method; assay type: functional
In short: (§2)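 Clinical A. baumannii isolates collected at three Taiwanese hospitals, routinely grown in tryptic soy broth at 37°C for 18 h. MICs (μg ml⁻¹) were determined by broth dilution following CLSI recommendations, or by Etest strips following the manufacturer's instructions.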

Acinetobacter baumannii [17] = assay: Antibacterial activity against imipenem-susceptible Acinetobacter baumannii ab1308 by broth dilution method; assay type: functional; in short: as §2
Acinetobacter baumannii [18] = assay: Antibacterial activity against imipenem-resistant Acinetobacter baumannii abh11 by broth dilution method; assay type: functional; in short: as §1
Acinetobacter baumannii [19] = assay: Antibacterial activity against imipenem-resistant Acinetobacter baumannii abh18 by broth dilution method; assay type: functional; in short: as §1
Acinetobacter baumannii [20] = assay: Antibacterial activity against imipenem-susceptible Acinetobacter baumannii ab8 by broth dilution method; assay type: functional; in short: as §1
Acinetobacter baumannii [21] = assay: Antibacterial activity against imipenem-resistant Acinetobacter baumannii abh17 by broth dilution method; assay type: functional; in short: as §1
Acinetobacter baumannii [22] = assay: Antibacterial activity against imipenem-susceptible Acinetobacter baumannii ab1316 by broth dilution method; assay type: functional; in short: as §2
Acinetobacter baumannii [23] = assay: Antibacterial activity against imipenem-resistant Acinetobacter baumannii abh39 by broth dilution method; assay type: functional; in short: as §1
Acinetobacter baumannii [24] = assay: Antibacterial activity against imipenem-susceptible Acinetobacter baumannii ab12 by broth dilution method; assay type: functional; in short: as §1
Acinetobacter baumannii [25] = assay: Antibacterial activity against imipenem-resistant Acinetobacter baumannii ISAB ab8(r) by broth dilution method; assay type: functional
Escherichia coli [26] = assay: Antibacterial activity against Escherichia coli TOP10 by Etest; assay type: functional
In short: (§3)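 E. coli TOP10 carrying empty pBAD/Myc-His or pBAD/Myc-His with blaOXA-66 cloned from the named strain, grown at 37°C in LB with 50 μg/ml ampicillin to OD600 0.5. Plated on Mueller-Hinton agar with 50 μg/ml ampicillin and 0.002% arabinose for induction. Imipenem MIC read by Etest.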

Escherichia coli [27] = assay: Antibacterial activity against Escherichia coli TOP10 expressing imipenem-susceptible Acinetobacter baumannii ab1254 blaoxa-66 gene by Etest; assay type: functional; in short: as §3
Acinetobacter baumannii [28] = assay: Ratio of MIC for Acinetobacter baumannii ISAB ab8(r) to MIC for Acinetobacter baumannii ISAB ab1254(r) in presence of […] ug/ml efflux pump inhibitor carbonyl cyanide m-chlorophenyl-hydrazone; assay type: functional
Acinetobacter baumannii [29] = assay: Antibacterial activity against imipenem-resistant Acinetobacter baumannii ISAB ab1254(r) by broth dilution method in presence of 24 ug/ml efflux pump inhibitor carbonyl cyanide m-chlorophenyl-hydrazone; assay type: functional
Acinetobacter baumannii [30] = assay: Ratio of MIC for Acinetobacter baumannii ISAB ab8(r) to MIC for Acinetobacter baumannii ISAB ab8(r) in presence of […] ug/ml efflux pump inhibitor carbonyl cyanide m-chlorophenyl-hydrazone; assay type: functional
Acinetobacter baumannii [31] = assay: microbe, parasite or virus in culture; settings: ISAB ab8(r)
Acinetobacter baumannii [32] = assay: Antibacterial activity against imipenem-resistant Acinetobacter baumannii ISAB ab1254(r) by broth dilution method; assay type: functional
Escherichia coli [33] = assay: Antibacterial activity against Escherichia coli TOP10 expressing imipenem-resistant Acinetobacter baumannii ab1266 blaoxa-66 gene by Etest; assay type: functional; in short: as §3
Acinetobacter baumannii [34] = assay: Antibacterial activity against imipenem-resistant Acinetobacter baumannii ISAB ab8(r) by broth dilution method in presence of 2 ug/ml efflux pump inhibitor carbonyl cyanide m-chlorophenyl-hydrazone; assay type: functional
Acinetobacter baumannii [35] = assay: Ratio of MIC for Acinetobacter baumannii ISAB ab8(r) to MIC for Acinetobacter baumannii ISAB ab8(r) in presence of 2 ug/ml efflux pump inhibitor carbonyl cyanide m-chlorophenyl-hydrazone; assay type: functional
Acinetobacter baumannii [36] = assay: Ratio of MIC for Acinetobacter baumannii ISAB ab1254(r) to MIC for Acinetobacter baumannii ISAB […] in presence of 2 ug/ml efflux pump inhibitor carbonyl cyanide m-chlorophenyl-hydrazone; assay type: functional
Acinetobacter baumannii [37] = assay: Antibacterial activity against imipenem-resistant Acinetobacter baumannii ISAB ab1254(r) by broth dilution method in presence of 2 ug/ml efflux pump inhibitor carbonyl cyanide m-chlorophenyl-hydrazone; assay type: functional

SMILES | MIC (Acinetobacter baumannii [1]) | MIC (Acinetobacter baumannii [2]) | MIC (Acinetobacter baumannii [3]) | MIC (Acinetobacter baumannii [4]) | MIC (Acinetobacter baumannii [6]) | MIC (Acinetobacter baumannii [7]) | MIC (Acinetobacter baumannii [8]) | MIC (Acinetobacter baumannii [9]) | MIC (Acinetobacter baumannii [10]) | MIC (Acinetobacter baumannii [11]) | MIC (Acinetobacter baumannii [12]) | MIC (Acinetobacter baumannii [13]) | MIC (Acinetobacter baumannii [14]) | MIC (Acinetobacter baumannii [15]) | MIC (Acinetobacter baumannii [16]) | MIC (Acinetobacter baumannii [17]) | MIC (Acinetobacter baumannii [18]) | MIC (Acinetobacter baumannii [19]) | MIC (Acinetobacter baumannii [20]) | MIC (Acinetobacter baumannii [23]) | further results
O=C(O)c1cn(C2CC2)c2cc(N3CCNCC3)c(F)cc2c1=O [CIPROFLOXACIN] | 0.125 µg/mL (≈ 0.377 µM) | > 32 µg/mL | > 32 µg/mL | > 32 µg/mL | > 32 µg/mL | > 32 µg/mL | > 32 µg/mL | > 32 µg/mL | 0.25 µg/mL (≈ 0.754 µM) | > 32 µg/mL | > 32 µg/mL | 3 µg/mL (≈ 9.05 µM) | > 32 µg/mL | > 32 µg/mL | > 32 µg/mL | > 32 µg/mL | > 32 µg/mL | > 32 µg/mL | 0.38 µg/mL (≈ 1.15 µM) | > 32 µg/mL | MIC (Acinetobacter baumannii [5]): 0.75 µg/mL (≈ 2.26 µM); MIC (Acinetobacter baumannii [21]): > 32 µg/mL; MIC (Acinetobacter baumannii [22]): > 32 µg/mL; MIC (Acinetobacter baumannii [24]): 0.25 µg/mL (≈ 0.754 µM)
NCC[C@H](O)C(=O)N[C@@H]1C[C@H](N)[C@@H](O[C@H]2O[C@H](CN)[C@@H](O)[C@H](O)[C@H]2O)[C@H](O)[C@H]1O[C@H]1O[C@H](CO)[C@@H](O)[C@H](N)[C@H]1O [AMIKACIN] | 3 µg/mL (≈ 5.12 µM) | > 256 µg/mL | > 256 µg/mL | > 256 µg/mL | > 256 µg/mL | > 256 µg/mL | > 256 µg/mL | > 256 µg/mL | 8 µg/mL (≈ 13.7 µM) | > 256 µg/mL | > 256 µg/mL | 128 µg/mL (≈ 219 µM) | > 256 µg/mL | > 256 µg/mL | > 256 µg/mL | > 256 µg/mL | > 256 µg/mL | > 256 µg/mL | 12 µg/mL (≈ 20.5 µM) | > 256 µg/mL | MIC (Acinetobacter baumannii [21]): > 256 µg/mL; MIC (Acinetobacter baumannii [22]): > 256 µg/mL; MIC (Acinetobacter baumannii [24]): > 256 µg/mL
C[C@@H](O)[C@H]1C(=O)N2C(C(=O)O)=C(SCCNC=N)C[C@H]12 [IMIPENEM ANHYDROUS] | 1 µg/mL (≈ 3.34 µM) | 32 µg/mL (≈ 107 µM) | 32 µg/mL (≈ 107 µM) | > 32 µg/mL | 32 µg/mL (≈ 107 µM) | 32 µg/mL (≈ 107 µM) | 32 µg/mL (≈ 107 µM) | 32 µg/mL (≈ 107 µM) | 1 µg/mL (≈ 3.34 µM) | 3 µg/mL (≈ 10 µM) | > 32 µg/mL | 1.5 µg/mL (≈ 5.01 µM) | 32 µg/mL (≈ 107 µM) | 32 µg/mL (≈ 107 µM) | 8 µg/mL (≈ 26.7 µM) | 2 µg/mL (≈ 6.68 µM) | 32 µg/mL (≈ 107 µM) | 32 µg/mL (≈ 107 µM) | 1 µg/mL (≈ 3.34 µM) | 32 µg/mL (≈ 107 µM) | MIC (Acinetobacter baumannii [25]): 256 µg/mL (≈ 855 µM); MIC (Escherichia coli [26]): 0.19 µg/mL (≈ 0.635 µM); MIC (Escherichia coli [27]): 0.75 µg/mL (≈ 2.51 µM); fold change (FC) (Acinetobacter baumannii [28]): 8; MIC (Acinetobacter baumannii [5]): 0.38 µg/mL (≈ 1.27 µM); MIC (Acinetobacter baumannii [29]): 16 µg/mL; fold change (FC) (Acinetobacter baumannii [30]): 4; MIC (Acinetobacter baumannii [31]): 64 µg/mL (≈ 214 µM); MIC (Acinetobacter baumannii [32]): 128 µg/mL (≈ 428 µM); MIC (Acinetobacter baumannii [21]): 32 µg/mL (≈ 107 µM); MIC (Acinetobacter baumannii [22]): 3 µg/mL (≈ 10 µM); MIC (Acinetobacter baumannii [24]): 1 µg/mL (≈ 3.34 µM); MIC (Escherichia coli [33]): 1.5 µg/mL (≈ 5.01 µM)
C[C@@H](O)[C@H]1C(=O)N2C(C(=O)O)=C(S[C@@H]3CN[C@H](C(=O)N(C)C)C3)[C@H](C)[C@H]12 [MEROPENEM] | 0.38 µg/mL (≈ 0.991 µM) | > 32 µg/mL | 32 µg/mL (≈ 83.4 µM) | > 32 µg/mL | > 32 µg/mL | 32 µg/mL (≈ 83.4 µM) | > 32 µg/mL | > 32 µg/mL | 0.5 µg/mL (≈ 1.3 µM) | 0.75 µg/mL (≈ 1.96 µM) | > 32 µg/mL | 0.75 µg/mL (≈ 1.96 µM) | 32 µg/mL (≈ 83.4 µM) | > 32 µg/mL | 32 µg/mL (≈ 83.4 µM) | 0.75 µg/mL (≈ 1.96 µM) | > 32 µg/mL | 32 µg/mL (≈ 83.4 µM) | 0.5 µg/mL (≈ 1.3 µM) | 32 µg/mL (≈ 83.4 µM) | MIC (Acinetobacter baumannii [25]): 8 µg/mL (≈ 20.9 µM); MIC (Acinetobacter baumannii [34]): 4 µg/mL; fold change (FC) (Acinetobacter baumannii [35]): 2; fold change (FC) (Acinetobacter baumannii [36]): 2; MIC (Acinetobacter baumannii [32]): 6 µg/mL (≈ 15.6 µM); MIC (Acinetobacter baumannii [37]): 3 µg/mL; MIC (Acinetobacter baumannii [21]): 16 µg/mL (≈ 41.7 µM); MIC (Acinetobacter baumannii [22]): 1.5 µg/mL (≈ 3.91 µM); MIC (Acinetobacter baumannii [24]): 0.5 µg/mL (≈ 1.3 µM)
CO/N=C(\C(=O)N[C@@H]1C(=O)N2C(C(=O)[O-])=C(C[N+]3(C)CCCC3)CS[C@H]12)c1csc(N)n1 [CEFEPIME] | 6 µg/mL (≈ 12.5 µM) | 96 µg/mL (≈ 200 µM) |  |  | 256 µg/mL (≈ 533 µM) | 256 µg/mL (≈ 533 µM) |  | 256 µg/mL (≈ 533 µM) |  |  |  |  | 256 µg/mL (≈ 533 µM) |  |  |  |  | 256 µg/mL (≈ 533 µM) |  | 256 µg/mL (≈ 533 µM) | 
